Hits are enriched below; roughly 2.3% of the tested compounds scored in any of these assays.
TRPC4 act: activators of mouse TRPC4 channel; B-score at 10 µM; AID 2237; 310,000 compounds, 0.49% hits; HEK293 TRPC4beta/mu-opioid, Fluo4 calcium fluorescence; hits give high values; Q9QUQ5;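 active means B-score above 5 SD of library B-scores, and initial fluorescence ratio not above library mean plus 5 SD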;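 further: positive B-score marks a calcium rise read as TRPC4 activation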
Target sequence (Q9QUQ5 whole entry, looked up): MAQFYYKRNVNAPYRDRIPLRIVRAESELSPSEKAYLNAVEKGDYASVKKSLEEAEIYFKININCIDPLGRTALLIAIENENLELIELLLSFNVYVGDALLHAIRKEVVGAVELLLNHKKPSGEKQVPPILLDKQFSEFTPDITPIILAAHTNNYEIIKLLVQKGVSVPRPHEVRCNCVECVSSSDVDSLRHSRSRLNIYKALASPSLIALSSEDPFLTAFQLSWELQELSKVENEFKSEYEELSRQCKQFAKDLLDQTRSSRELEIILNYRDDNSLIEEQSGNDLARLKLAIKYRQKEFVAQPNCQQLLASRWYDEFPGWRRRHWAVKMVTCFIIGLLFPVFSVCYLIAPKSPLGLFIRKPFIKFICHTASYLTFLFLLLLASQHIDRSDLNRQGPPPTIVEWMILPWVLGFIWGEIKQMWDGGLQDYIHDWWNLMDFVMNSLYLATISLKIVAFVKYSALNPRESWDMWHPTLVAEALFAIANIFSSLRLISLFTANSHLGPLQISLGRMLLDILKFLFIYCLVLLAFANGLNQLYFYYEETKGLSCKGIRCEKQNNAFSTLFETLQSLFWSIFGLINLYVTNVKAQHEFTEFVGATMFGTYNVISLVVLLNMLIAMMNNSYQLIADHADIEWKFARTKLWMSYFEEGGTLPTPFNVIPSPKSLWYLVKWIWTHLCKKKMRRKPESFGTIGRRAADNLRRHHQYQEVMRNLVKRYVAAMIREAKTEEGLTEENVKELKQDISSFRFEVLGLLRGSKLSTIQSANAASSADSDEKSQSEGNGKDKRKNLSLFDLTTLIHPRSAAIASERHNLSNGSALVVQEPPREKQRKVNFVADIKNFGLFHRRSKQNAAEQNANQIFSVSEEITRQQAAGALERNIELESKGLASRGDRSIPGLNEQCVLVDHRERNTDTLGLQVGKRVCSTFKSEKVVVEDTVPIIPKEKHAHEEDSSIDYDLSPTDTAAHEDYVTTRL
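system = HEK293 cells stably co-expressing mouse TRPC4beta and mu-opioid receptor | schedule = Fluo4 dye loading 45 min at room temperature, 110 s recording | measure = B-scored integrated calcium fluorescence ratio | signal = Fluo4 calcium-sensitive dye fluorescence, kinetic, 1 Hz baseline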
TRPC4 inh: inhibitors of mouse TRPC4 channel | B-score at 10 µM | 300,000 compounds, 0.39% hits | HEK293 TRPC4beta/mu-opioid, DAMGO-evoked Fluo4 calcium flux; hits give low values | AID 2247;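 active means B-score over 3 SD under the library average, no early fluorescence shift, positive overall ratio signal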
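System: stable TRPC4beta/mu-opioid receptor HEK293 cells; Dosing: single-point compound dosing; Measured by: Fluo4 Ca2+ flux fluorescence; Read-out basis: per-well B score of integrated baseline-normalized Fluo4 ratio.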
TRPC6 act: mouse TRPC6 channel activation; AID 2550; B-score at 10 µM; 310,000 compounds, 0.13% hits; HEK293-TRPC6 membrane potential dye fluorescence; hits give high values;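 active means B-score of the integrated fluorescence ratio above library mean plus 3 SD, and starting fluorescence ratio within library mean plus 5 SD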;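 further: higher score means more depolarization so channel activation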
TRPC4 potent: allosterically enhances the mouse TRPC4 cation channel. B-score at 10 µM. Q9QUQ5. HEK293 TRPC4beta/mu-opioid, DAMGO EC20, Fluo-4 Ca2+ flux; hits give high values. 310,000 compounds, 0.42% hits;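 active means B-score of calcium response area above 5 SD of library B-scores, with initial fluorescence ratio within 5 SD of library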
TRPC6 inh: inhibitors of mouse TRPC6 channel; Q61143; HEK293-TRPC6, membrane potential dye, ACh-evoked depolarization; hits give low values; B-score at 10 µM; 310,000 compounds, 1.1% hits; AID 2553;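 active means B-score under library mean minus 3 SD, initial fluorescence not abnormally high, positive integrated signal ratio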;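 further: B-score derived from integrated fluorescence ratio over the kinetic read; more negative B-score means stronger inhibition of depolarization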
HEK293 MPD ctr: checks TRPC6 modulator effects in parental HEK293 cells | membrane potential dye fluorescence | 2,400 compounds, 51% hits | AID 488924 | membrane potential signal change, % at 10 µM | shares compounds with TRPC6 inh;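 active means membrane potential signal moves up or down beyond 5 SD from buffer-only wells, on both duplicate plates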
HEK293 MPD ctr 2: second counter-screen for TRPC6 modulators: effect in parental HEK293 cells. shares compounds with TRPC6 inh. membrane potential dye fluorescence; after compound, maximal acetylcholine stimulation. inhibition, % at 10 µM. 2,400 compounds, 14% hits. AID 488926;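 active means membrane potential signal drops by more than 5 SD from the mean control signal, in both duplicate plates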
TRPC4/MOR mod: mouse TRPC4 off-target activity of TRPC6 modulators. shares compounds with TRPC6 inh. percent change from control (negative = decrease, positive = increase), % at 10 µM. AID 488927. HEK293 TRPC4/mu-opioid, membrane potential fluorescence. 2,400 compounds, 69% hits;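 active means membrane potential signal moved up or down beyond 5 SD of buffer control wells, in both duplicate plates, actives on both sides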
TRPC4 ctr inh 2: second check of whether TRPC6 modulators also affect mouse TRPC4; 2,400 compounds, 55% hits; shares compounds with TRPC6 inh; HEK293 TRPC4/mu-opioid, membrane potential dye fluorescence; stimulated with maximal-effect DAMGO; inhibition, % at 10 µM;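 active means drop in membrane potential signal beyond 5 SD of the control wells in both duplicate plates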;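 further: TRPC4 counter screen for TRPC6 hits run under conditions tuned for TRPC6 not TRPC4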
TRPC6 inh conf: mouse TRPC6 inhibitor confirmation; 3,300 compounds, 43% hits; shares compounds with TRPC6 inh; HEK293-TRPC6, membrane potential dye, ACh-evoked depolarization; inhibition, % at 10 µM; AID 488960;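 active means fluorescence ratio falls more than 5 SD below the full-stimulation control mean, in both duplicate runs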;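 further: integrated fluorescence ratio of peak minus minimum over baseline after agonist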
TRPC6 act confirm: mouse TRPC6 activator confirmation. shares compounds with TRPC6 inh. HEK293-TRPC6 membrane potential dye fluorescence, FDSS. activation, % at 10 µM. 2,800 compounds, 11% hits. AID 488961;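 active means ratio signal rise beyond 5 SD above unstimulated control wells' mean, seen in both duplicate runs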
Each line names hits and unclear results; the compound was inactive in the other large screens (follow-up assays come after a bar, where shown).

O=C(c1ccncc1)N1N=C(C2CCCCC2)CC1(O)C(F)(F)F (centres undefined)	TRPC6 inh -5.8 | HEK293 MPD ctr inactive | HEK293 MPD ctr 2 inactive | TRPC4/MOR mod inactive | TRPC4 ctr inh 2 inactive | TRPC6 inh conf inactive | TRPC6 act confirm inactive
Cc1cc(C)cc(NC(=O)CCc2c(C)nn(-c3ccc(N4CCOCC4)nn3)c2C)c1	none
C#CCOCCOCCOCCNc1nc(N2CCN(C(=O)[C@H]([C@@H](C)CC)n3cc([C@@H](N)Cc4ccc(O)cc4)nn3)CC2)nc(N2CCN(C(=O)[C@H]([C@@H](C)CC)n3cc([C@@H](N)Cc4ccc(O)cc4)nn3)CC2)n1	TRPC6 inh -6 | HEK293 MPD ctr -102% | HEK293 MPD ctr 2 inactive | TRPC4/MOR mod -28% | TRPC4 ctr inh 2 inactive | TRPC6 inh conf inactive | TRPC6 act confirm inactive
CCn1cc(C(=O)O)c(=O)c2cc(F)c(N3CCN(C)CC3)cc21	none
CCOC(=O)N1CCN(S(=O)(=O)c2ccc(C(=O)N(CCCN(C)C)c3nc4cc(OC)ccc4s3)cc2)CC1	TRPC6 inh -5.58 | HEK293 MPD ctr inactive | HEK293 MPD ctr 2 inactive | TRPC4/MOR mod -25.0% | TRPC4 ctr inh 2 81.0% | TRPC6 inh conf 73.0% | TRPC6 act confirm inactive
